{"source": "ChEMBL document CHEMBL4219021", "about": "“Discovery of a Small-Molecule Degrader of Bromodomain and Extra-Terminal (BET) Proteins with Picomolar Cellular Potencies and Capable of Achieving Tumor Regression” (J Med Chem, 2018)", "key": {"[1]": {"biological_target": "T1, Bromodomain-containing protein 2 (Homo sapiens, UniProt P25440)", "T1 sequence (P25440 whole entry, the tested form may be a part)": "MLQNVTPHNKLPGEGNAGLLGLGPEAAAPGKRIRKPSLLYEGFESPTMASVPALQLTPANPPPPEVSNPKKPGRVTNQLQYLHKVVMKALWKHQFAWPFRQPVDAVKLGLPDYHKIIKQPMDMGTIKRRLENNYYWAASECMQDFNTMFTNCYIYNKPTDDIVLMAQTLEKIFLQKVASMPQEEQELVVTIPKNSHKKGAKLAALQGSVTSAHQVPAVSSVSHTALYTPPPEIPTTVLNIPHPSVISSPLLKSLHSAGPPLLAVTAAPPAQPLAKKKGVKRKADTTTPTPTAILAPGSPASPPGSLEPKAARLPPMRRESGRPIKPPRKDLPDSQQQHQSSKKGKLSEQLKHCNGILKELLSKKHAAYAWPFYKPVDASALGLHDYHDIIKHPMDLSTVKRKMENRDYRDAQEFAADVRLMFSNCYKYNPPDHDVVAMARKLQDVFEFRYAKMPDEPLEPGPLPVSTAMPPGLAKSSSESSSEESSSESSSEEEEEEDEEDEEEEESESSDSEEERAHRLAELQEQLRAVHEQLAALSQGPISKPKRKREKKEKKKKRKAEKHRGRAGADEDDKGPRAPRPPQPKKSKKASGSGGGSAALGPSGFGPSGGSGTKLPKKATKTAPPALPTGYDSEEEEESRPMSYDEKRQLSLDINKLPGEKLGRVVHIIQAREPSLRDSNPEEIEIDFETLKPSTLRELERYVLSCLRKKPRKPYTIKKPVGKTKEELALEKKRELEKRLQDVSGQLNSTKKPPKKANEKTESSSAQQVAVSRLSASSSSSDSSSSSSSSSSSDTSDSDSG", "assay": "Inhibition of FAM-labeled ZBA248 binding to recombinant N-terminal His6-tagged BRD2 bromodomain 1 (72 to 205 residues) (unknown origin) expressed in Escherichia coli Rosetta2 DE3 after 30 mins by fluorescence polarization assay"}, "[2]": {"biological_target": "T1, Bromodomain-containing protein 2", "assay": "Inhibition of FAM-labeled ZBA248 binding to recombinant N-terminal His6-tagged BRD2 bromodomain 2 (349 to 460 residues) (unknown origin) expressed in Escherichia coli Rosetta2 DE3 after 30 mins by fluorescence polarization assay"}, "[3]": {"biological_target": "T2, Bromodomain-containing protein 3 (Homo sapiens, UniProt Q15059)", "T2 sequence (Q15059 whole entry, the tested form may be a part)": "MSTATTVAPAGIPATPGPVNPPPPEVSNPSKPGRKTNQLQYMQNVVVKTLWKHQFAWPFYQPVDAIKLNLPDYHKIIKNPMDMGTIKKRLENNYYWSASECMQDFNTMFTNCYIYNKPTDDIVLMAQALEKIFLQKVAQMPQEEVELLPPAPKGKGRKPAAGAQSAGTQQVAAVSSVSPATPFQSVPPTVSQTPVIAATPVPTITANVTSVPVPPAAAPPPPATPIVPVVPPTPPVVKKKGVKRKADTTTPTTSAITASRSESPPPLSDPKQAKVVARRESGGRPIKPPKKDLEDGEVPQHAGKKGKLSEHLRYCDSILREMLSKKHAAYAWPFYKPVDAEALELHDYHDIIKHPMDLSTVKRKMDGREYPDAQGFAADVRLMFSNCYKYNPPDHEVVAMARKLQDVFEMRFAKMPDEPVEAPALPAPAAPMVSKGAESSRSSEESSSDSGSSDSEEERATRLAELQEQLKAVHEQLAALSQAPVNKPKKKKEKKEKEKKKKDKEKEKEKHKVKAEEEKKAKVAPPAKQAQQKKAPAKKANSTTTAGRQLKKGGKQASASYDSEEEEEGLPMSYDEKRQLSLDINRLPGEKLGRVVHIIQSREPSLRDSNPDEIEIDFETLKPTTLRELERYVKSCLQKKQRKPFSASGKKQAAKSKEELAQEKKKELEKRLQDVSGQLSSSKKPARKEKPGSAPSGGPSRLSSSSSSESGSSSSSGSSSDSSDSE", "assay": "Inhibition of FAM-labeled ZBA248 binding to recombinant N-terminal His6-tagged BRD3 bromodomain 1 (24 to 144 residues) (unknown origin) expressed in Escherichia coli Rosetta2 DE3 after 30 mins by fluorescence polarization assay"}, "[4]": {"biological_target": "T2, Bromodomain-containing protein 3", "assay": "Inhibition of FAM-labeled ZBA248 binding to recombinant N-terminal His6-tagged BRD3 bromodomain 2 (306 to 417residues) (unknown origin) expressed in Escherichia coli Rosetta2 DE3 after 30 mins by fluorescence polarization assay"}, "[5]": {"biological_target": "T3, Bromodomain-containing protein 4 (Homo sapiens, UniProt O60885)", "assay": "Inhibition of FAM-labeled ZBA248 binding to recombinant N-terminal His6-tagged BRD4 bromodomain 1 (44 to 168 residues) (unknown origin) expressed in Escherichia coli Rosetta2 DE3 after 30 mins by fluorescence polarization assay"}, "[6]": {"biological_target": "T3, Bromodomain-containing protein 4", "assay": "Inhibition of FAM-labeled ZBA248 binding to recombinant N-terminal His6-tagged BRD4 bromodomain 2 (333 to 460 residues) (unknown origin) expressed in Escherichia coli Rosetta2 DE3 after 30 mins by fluorescence polarization assay"}, "RS4-11 [7]": {"system": "RS4-11", "assay": "Cytotoxicity against human RS4:11 cells assessed as cell growth inhibition after 4 days by WST-8 assay", "assay_type": "functional, cell-based", "settings": "RS4-11, 96 h"}, "MOLM-13 [8]": {"system": "MOLM-13", "assay": "Cytotoxicity against human MOLM13 cells assessed as cell growth inhibition after 4 days by WST-8 assay", "assay_type": "functional, cell-based", "settings": "MOLM-13, 96 h"}, "[9]": {"biological_target": "T4, Protein cereblon/Bromodomain-containing protein 4/Cullin-4A (Homo sapiens) (UniProt O60885+Q96SW2+Q13619)", "assay": "Induction of cereblon/cullin 4A-mediated BRD4 degradation in human RS4:11 cells at 30 to 1000 nM after 24 hrs by Western blot method", "assay_type": "cell-based", "summary_of_the_method": "(§1)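 Western blot of RS4;11 cells (2 × 10⁶ cells/well) in RPMI 1640 with 10% FBS, 37 °C, 5% CO₂, used within three months of thawing. Compound exposure was 3 h or 24 h at the indicated concentrations. Cells were lysed in RIPA with protease inhibitors, and BRD2, BRD3 and BRD4 were detected with specific antibodies, with GAPDH as loading control.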"}, "[10]": {"biological_target": "T5, Protein cereblon/Bromodomain-containing protein 2/Cullin-4A (Homo sapiens) (UniProt P25440+Q96SW2+Q13619)", "T5 sequence (P25440 whole entry, looked up)": "as the sequence (P25440 whole entry, the tested form may be a part) above", "T5 sequence (Q13619 whole entry, looked up)": "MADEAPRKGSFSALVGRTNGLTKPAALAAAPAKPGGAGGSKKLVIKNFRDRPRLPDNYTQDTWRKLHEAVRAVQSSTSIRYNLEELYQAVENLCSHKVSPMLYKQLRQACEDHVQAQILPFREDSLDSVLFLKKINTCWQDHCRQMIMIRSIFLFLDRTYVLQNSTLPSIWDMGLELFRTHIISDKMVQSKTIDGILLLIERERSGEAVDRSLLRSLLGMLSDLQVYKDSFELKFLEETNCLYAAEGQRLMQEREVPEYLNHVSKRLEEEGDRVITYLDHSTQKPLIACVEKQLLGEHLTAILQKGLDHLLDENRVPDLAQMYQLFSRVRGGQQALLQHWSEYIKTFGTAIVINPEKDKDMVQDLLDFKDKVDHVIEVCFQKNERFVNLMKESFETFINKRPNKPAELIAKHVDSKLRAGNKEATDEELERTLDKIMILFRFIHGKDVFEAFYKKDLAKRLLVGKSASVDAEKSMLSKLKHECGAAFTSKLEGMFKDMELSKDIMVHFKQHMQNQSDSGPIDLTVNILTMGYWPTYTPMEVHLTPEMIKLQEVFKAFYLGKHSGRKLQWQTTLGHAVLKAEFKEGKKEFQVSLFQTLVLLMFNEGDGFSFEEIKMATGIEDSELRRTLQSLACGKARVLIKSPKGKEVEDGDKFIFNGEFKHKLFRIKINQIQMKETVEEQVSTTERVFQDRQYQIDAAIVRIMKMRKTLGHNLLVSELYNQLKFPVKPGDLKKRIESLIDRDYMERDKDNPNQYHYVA", "T5 sequence (Q96SW2 whole entry, looked up)": "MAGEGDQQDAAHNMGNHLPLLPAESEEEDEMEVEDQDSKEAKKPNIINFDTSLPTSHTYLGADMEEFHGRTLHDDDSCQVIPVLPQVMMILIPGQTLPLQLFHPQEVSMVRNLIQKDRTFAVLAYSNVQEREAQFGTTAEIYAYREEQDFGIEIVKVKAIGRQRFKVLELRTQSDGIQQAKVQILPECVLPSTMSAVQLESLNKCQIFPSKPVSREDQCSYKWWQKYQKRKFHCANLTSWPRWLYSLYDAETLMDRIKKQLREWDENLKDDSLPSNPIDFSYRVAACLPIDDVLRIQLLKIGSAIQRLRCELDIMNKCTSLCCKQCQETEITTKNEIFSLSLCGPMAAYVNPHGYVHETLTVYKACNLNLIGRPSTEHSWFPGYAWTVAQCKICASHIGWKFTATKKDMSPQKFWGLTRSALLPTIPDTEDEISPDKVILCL", "assay": "Induction of cereblon/cullin 4A-mediated BRD2 degradation in human RS4:11 cells at 30 to 1000 nM after 24 hrs by Western blot method", "assay_type": "cell-based", "summary_of_the_method": "(§2)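 RS4;11 cells (2 × 10⁶/well) treated for 24 h at the indicated concentrations. Lysed in RIPA with protease inhibitors and immunoblotted for BRD2, BRD3, BRD4, c-Myc and PARP, with GAPDH as loading control.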"}, "[11]": {"biological_target": "T6, Protein cereblon/Bromodomain-containing protein 3/Cullin-4A (Homo sapiens) (UniProt Q15059+Q96SW2+Q13619)", "T6 sequence (Q13619 whole entry, looked up)": "as the sequence (Q13619 whole entry, looked up) above", "T6 sequence (Q15059 whole entry, looked up)": "as the sequence (Q15059 whole entry, the tested form may be a part) above", "T6 sequence (Q96SW2 whole entry, looked up)": "as the sequence (Q96SW2 whole entry, looked up) above", "assay": "Induction of cereblon/cullin 4A-mediated BRD3 degradation in human RS4:11 cells at 30 to 1000 nM after 24 hrs by Western blot method", "assay_type": "cell-based", "summary_of_the_method": "as §1"}, "[12]": {"biological_target": "T6, Protein cereblon/Bromodomain-containing protein 3/Cullin-4A (Homo sapiens)", "assay": "Induction of cereblon/cullin 4A-mediated BRD3 degradation in human RS4:11 cells at 100 to 300 nM after 3 hrs by Western blot method", "assay_type": "cell-based", "summary_of_the_method": "(§3)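 RS4;11 cells (2 × 10⁶/well) treated for 3 h at the indicated concentrations. Lysed in RIPA with protease inhibitors and immunoblotted for BRD2, BRD3 and BRD4 with specific antibodies.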"}, "[13]": {"biological_target": "T4, Protein cereblon/Bromodomain-containing protein 4/Cullin-4A (Homo sapiens)", "assay": "Induction of cereblon/cullin 4A-mediated BRD4 degradation in human RS4:11 cells at 100 to 300 nM after 3 hrs by Western blot method", "assay_type": "cell-based", "summary_of_the_method": "as §1"}, "[14]": {"biological_target": "T5, Protein cereblon/Bromodomain-containing protein 2/Cullin-4A (Homo sapiens)", "assay": "Induction of cereblon/cullin 4A-mediated BRD2 degradation in human RS4:11 cells at 100 to 300 nM after 3 hrs by Western blot method", "assay_type": "cell-based", "summary_of_the_method": "as §3"}, "RS4-11 [15]": {"system": "RS4-11", "assay": "Induction of cell cycle arrest in human RS4:11 cells after 24 hrs by propidium iodide staining based flow cytometry", "assay_type": "functional", "summary_of_the_method": "(§4)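 RS4;11 or MOLM-13 cells treated with compound for 24 h, then analyzed by flow cytometry. Cell cycle read by propidium iodide staining and apoptosis by annexin V/propidium iodide staining.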"}, "MOLM-13 [16]": {"system": "MOLM-13", "assay": "Induction of cell cycle arrest in human MOLM13 cells after 24 hrs by propidium iodide staining based flow cytometry", "assay_type": "functional", "summary_of_the_method": "as §4"}, "RS4-11 [17]": {"system": "RS4-11", "assay": "Induction of apoptosis in human RS4:11 cells at 30 to 300 nM after 24 hrs by Annexin-V/propidium iodide staining based flow cytometry", "assay_type": "functional, cell-based", "summary_of_the_method": "as §4"}, "MOLM-13 [18]": {"system": "MOLM-13", "assay": "Induction of apoptosis in human MOLM13 cells at 30 to 300 nM after 24 hrs by Annexin-V/propidium iodide staining based flow cytometry", "assay_type": "functional, cell-based", "summary_of_the_method": "as §4"}, "Homo sapiens": {"organism": "Homo sapiens", "assay": "Induction of cereblon/cullin 4A-mediated BET degradation in human RS4:11 cells assessed as downregulation of c-myc protein level at 300 to 1000 nM after 24 hrs by Western blot method", "assay_type": "cell-based", "summary_of_the_method": "as §2"}}, "note": "The source made the active and inactive calls. The calls are words filed in the database; no cut-off is given here."}
{"smiles": "CCn1nc(C2CC2)cc1Nc1nc(C(=O)NC)nc2[nH]c3cc(-c4c(C)noc4C)c(OC)cc3c12", "values": [{"measurement": "IC50", "setting": "[1]", "result": 3.1, "unit": "nM"}, {"measurement": "Ki", "setting": "[1]", "result": 0.9, "unit": "nM"}, {"measurement": "IC50", "setting": "[2]", "result": 3.9, "unit": "nM"}, {"measurement": "Ki", "setting": "[2]", "result": 0.27, "unit": "nM"}, {"measurement": "IC50", "setting": "[3]", "result": 6.6, "unit": "nM"}, {"measurement": "Ki", "setting": "[3]", "result": 0.18, "unit": "nM"}, {"measurement": "IC50", "setting": "[4]", "result": 1.9, "unit": "nM"}, {"measurement": "Ki", "setting": "[4]", "result": 0.21, "unit": "nM"}, {"measurement": "IC50", "setting": "[5]", "result": 7, "unit": "nM"}, {"measurement": "Ki", "setting": "[5]", "result": 0.5, "unit": "nM"}, {"measurement": "IC50", "setting": "[6]", "result": 7, "unit": "nM"}, {"measurement": "Ki", "setting": "[6]", "result": 1, "unit": "nM"}, {"measurement": "IC50", "setting": "RS4-11 [7]", "result": 24.1, "unit": "nM"}, {"measurement": "IC50", "setting": "MOLM-13 [8]", "result": 25.6, "unit": "nM"}, {"measurement": "Activity", "setting": "[9]", "result": "inactive"}, {"measurement": "Activity", "setting": "[10]", "result": "inactive"}, {"measurement": "Activity", "setting": "[11]", "result": "inactive"}, {"measurement": "Activity", "setting": "[12]", "result": "inactive"}, {"measurement": "Activity", "setting": "[13]", "result": "inactive"}, {"measurement": "Activity", "setting": "[14]", "result": "inactive"}, {"measurement": "Activity", "setting": "RS4-11 [15]", "result": "Dose-dependent effect"}, {"measurement": "Activity", "setting": "MOLM-13 [16]", "result": "Dose-dependent effect"}, {"measurement": "Activity", "setting": "RS4-11 [17]", "result": "inactive"}, {"measurement": "Activity", "setting": "MOLM-13 [18]", "result": "inactive"}, {"measurement": "Activity", "setting": "Homo sapiens", "result": "Active"}]}
